Screening data from PubChem.
SUMO1-SIM PPI: SUMO1-SIM interaction modulation | 360,000 compounds, 0.33% hits | SUMO1 binding to a labelled peptide, TR-FRET, 1 h | inhibition, % at 20 µM | P63165; in the data active means inhibition above about 37%
Target sequence (P63165 whole entry, looked up): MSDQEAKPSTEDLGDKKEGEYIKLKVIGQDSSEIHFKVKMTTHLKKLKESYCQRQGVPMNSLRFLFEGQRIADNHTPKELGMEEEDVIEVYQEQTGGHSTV
STEP block: inhibitors of human striatal-enriched phosphatase STEP | P54829 | recombinant STEP, OMFP fluorogenic substrate, fluorescence | inhibition, % at 20 µM | 360,000 compounds, 0.25% hits | AID 588621;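 active means inhibition at 20 µM, scaled per plate between control wells, above about 37%, limit read from the data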
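material = STEP tyrosine phosphatase | reagent = fluorogenic phosphatase substrate OMFP at 25 µM final | doses = single compound dose of 20 µM, 1% DMSO final | schedule = 20 min reaction, room temperature, in the dark | measured by = fluorescence, 480/540 nm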
Scp-1 inhibitor: inhibitors of human Scp-1 phosphatase. Q9GZU7. Recombinant Scp1, phosphopeptide, malachite green phosphate absorbance. inhibition, % at 20 µM. 340,000 compounds, 0.88% hits;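 active means inhibition above about 50% at 20 µM, limit read from the data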
Target sequence (Q9GZU7 76-261 limits assumed): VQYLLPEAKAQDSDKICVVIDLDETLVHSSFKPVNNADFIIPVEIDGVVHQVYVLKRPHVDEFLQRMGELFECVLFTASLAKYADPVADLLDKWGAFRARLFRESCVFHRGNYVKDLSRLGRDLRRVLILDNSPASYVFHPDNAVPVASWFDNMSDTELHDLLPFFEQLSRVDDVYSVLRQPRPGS
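Assay system: SCP-1 catalytic fragment, aa 76-261 | Buffer or medium: Tris acetate buffer pH 5.5 with MgCl2 and Tween-20 | Compound: One concentration, 20 µM, with 1.0% DMSO | Also added: Phospho 17-mer peptide substrate | Signal: Absorbance at 630 nm | Incubation: 45 min enzyme reaction at room temperature | Measure: % inhibition of SCP-1 phosphate liberation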
GRK2 inh: blocks RNA aptamer binding to human GRK2; P25098; bead flow cytometry, FAM-aptamer displacement from GRK2; inhibition of aptamer binding, % at 10 µM; 330,000 compounds, 0.59% hits;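 active means inhibition of aptamer binding above 40%, roughly 3 SD of noise, on plates passing a quality check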;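 further: median bead fluorescence of bound FAM aptamer so fluorescent compounds give negative values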
DNMT1 inh: DNMT1 (human) enzyme inhibition; P26358; DNMT1 molecular beacon, Hinp1I cleavage, fluorescence; inhibition (reported as % activation of signal), % at 10 µM; 360,000 compounds, 0.83% hits; AID 588458; in the data active means inhibition above about 50%
LMPTP block: blocks human LMPTP phosphatase; P24666; recombinant LMPTP-A, OMFP fluorogenic substrate, fluorescence intensity; inhibition, % at 20 µM; 360,000 compounds, 0.22% hits; AID 651560;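 active means compounds that cut the enzyme signal by at least half of the control window in the single-dose screen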
Target sequence (P24666 whole entry, looked up): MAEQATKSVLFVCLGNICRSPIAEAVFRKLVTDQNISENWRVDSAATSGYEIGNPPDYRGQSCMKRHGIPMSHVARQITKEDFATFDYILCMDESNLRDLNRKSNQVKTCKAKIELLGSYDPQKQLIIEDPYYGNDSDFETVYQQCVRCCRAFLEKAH
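Assay system: LMPTP-A phosphatase enzyme | Input: 0.625 nM enzyme | Also added: Fluorogenic phosphatase substrate OMFP at 400 µM final | Compound dosing: One test concentration per compound, 20 µM, with 3% DMSO overall | Schedule: 50 min enzyme reaction at room temperature, protected from light | Signal: Fluorescence intensity | Benchmarks: no-enzyme and uninhibited controls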
Scp-1 conf: confirmation of human Scp-1 phosphatase inhibitors. shares compounds with Scp-1 inhibitor. recombinant SCP-1 catalytic domain, phosphate release, malachite green absorbance. inhibition, % at 20 µM. 2,500 compounds, 61% hits
Scp-1 MG ctr: colorimetric interference in Scp-1 counter-screen; shares compounds with Scp-1 inhibitor; Colorimetric interference counterscreen, malachite green absorbance 630 nm; apparent inhibition (interference), % at 20 µM; 2,500 tested, under 10 active; AID 540313;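 further: compounds added after enzyme reaction finished so only phosphate colour detection is probed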
Scp-1 Tm shift: Scp-1 (human) binding by thermal shift | shares compounds with Scp-1 inhibitor | Recombinant SCP1, Sypro Orange thermal shift Tm | thermal shift relative to vanadate control, % at 40 µM | 1,500 compounds, 25% hits;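 active means substances whose mean melting-temperature shift, as a percentage of the reference inhibitor's shift, reaches about 5.3%, limit read from the data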
DNMT1 confirm: confirmation of human DNMT1 inhibitors. shares compounds with DNMT1 inh. DNMT1 molecular beacon HinP1I cleavage, fluorescence. inhibition, % at 10 µM. 2,300 compounds, 8% hits. AID 602385;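 active means average inhibition of at least 30% in the single-concentration confirmation test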
DNMT1 interf: beacon fluorescence artifact counter-screen; shares compounds with DNMT1 inh; DNMT1 molecular beacon spectral interference counterscreen, fluorescence 485/520; activation (fluorescence interference), % at 10 µM; 2,300 compounds, 1% hits;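 active means activation of at least 30% at 10 µM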;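 further: DNMT1 catalytic domain with a HinP1I cleavage step and a FAM/dabcyl DNA beacon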
A number is an active result; – = inactive; · = not tested or not shown. Sampled rows, rich in hits. Any-hit rate of the full collection: about 2.1%.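 How the source made its calls, unless noted: active means inhibition of at least 30% at 20 µM; inactive means the rest.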

SMILES	SUMO1-SIM PPI	STEP block	Scp-1 inhibitor	GRK2 inh	DNMT1 inh	LMPTP block	Scp-1 conf	Scp-1 MG ctr	Scp-1 Tm shift	DNMT1 confirm	DNMT1 interf
COc1cccc(NC(=O)CN(C)C(=O)c2cc(-c3ccco3)nc3ccccc23)c1	–	–	64	–	55	–	61	–	5.3	–	–
COC(=O)c1c2c(nc3ccccc13)CCC2	–	–	–	–	–	–	·	·	·	·	·
O=C(CNC(=O)c1cccc(OC(F)F)c1)OCc1cc(=O)n2cc(Br)ccc2n1	–	–	61	–	108	–	58	–	–	–	–
O=[N+]([O-])c1ccc(C(O)CN2CCOCC2)cc1 (stereo not given)	–	–	–	–	–	–	·	·	·	·	·
CCN(CC(=O)Nc1c(F)cccc1F)C(=O)CCc1nc2sc3c(c2c(=O)[nH]1)CCCC3	–	–	65	–	54	–	59	–	9.0	–	–
Cc1nc2nc(C)c(C)nc2nc1C	–	–	·	·	–	–	·	·	·	·	·
Cc1ccc(S(=O)(=O)N2CCCCC2)cc1NC(=O)COC(=O)c1ccc(=O)[nH]c1	–	–	–	–	–	–	·	·	·	·	·
OC(c1cccnc1)c1nc(-c2cccc(F)c2)cs1 (stereo not given)	–	–	·	·	–	–	·	·	·	·	·
O=C(NC(CO)C(O)c1ccc([N+](=O)[O-])cc1)C(Cl)Cl (stereo not given)	–	–	–	–	–	–	·	·	·	·	·
Cc1ccc2oc(=O)c3cc(C(=O)NCCN4CCN(C)CC4)sc3c2c1	–	–	–	–	–	–	·	·	·	·	·
Cc1cccc(NC(=O)CN2C(=O)N/C(=C\c3ccccc3OCc3ccc(C(=O)O)cc3)C2=O)c1	–	–	85.5	–	–	–	73.7	–	–	·	·
O=C(Nc1cccc(C(=O)O)c1)/C(=C/c1cccc([N+](=O)[O-])c1)NC(=O)c1cccc(Br)c1	–	–	–	–	–	–	·	·	·	·	·
CCc1c(-c2cccc(OC)c2)ncn1Cc1cccc(-c2ccccc2)c1	–	·	·	·	·	–	·	·	·	·	·
COc1ccc(CNC(=O)COC(=O)c2ccc(S(=O)(=O)NCc3ccco3)cc2)cc1	–	–	55	–	51	–	61	–	–	–	–
O=C(O)c1ccc2c(c1)SC1=NS(=O)(=O)CCN12	–	–	–	–	–	–	·	·	·	·	·
Cc1onc(-c2ccccc2Cl)c1C(=O)NCc1ccco1	–	–	83	–	63	–	–	–	·	–	–
NC1=NC(=O)CC(C(=O)NCc2ccccc2)S1 (stereo not given)	–	–	–	–	–	–	·	·	·	·	·
O=C(NCC1CCCO1)c1cn(Cc2ccccc2)nc1-c1ccccc1 (stereo not given)	–	–	–	–	–	–	·	·	·	·	·
CC(=O)Nc1ccc(C(=O)N/N=C/C2CC3C=CC2C3)cc1 (stereo not given)	–	–	–	–	–	–	·	·	·	·	·
COc1ccc2nc(SCC(=O)NN)cc(C)c2c1	–	–	86.9	–	–	–	–	–	·	·	·
Cc1ccc(S(=O)(=O)N2CCCC(C(=O)NCc3ccccc3F)C2)cc1 (stereo not given)	–	–	–	–	–	–	·	·	·	·	·
